From ChEMBL document CHEMBL1123710, “Molecular structure of the dihydropyridazinone cardiotonic 1,3-dihydro-3,3-dimethyl-5-(1,4,5,6-tetrahydro-6-oxo-pyridazinyl)- 2H-indol-2-one, a potent inhibitor of cyclic AMP phosphodiesterase” (1987)

Columns and labels:
Canis familiaris [1] = assay: Percent decrease in mean arterial blood pressure (MAP) was determined in anesthetized dogs; format: functional, Canis lupus familiaris
Summary of the method: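 Femoral arterial pressure in anesthetized dogs via heparin-filled catheter and pressure transducer; baseline MAP 99 ± 3 mmHg. Escalating iv doses via femoral vein every 5 min, peak responses taken. Value is percent change in mean arterial pressure at the inotropic ED50 dose.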

Canis familiaris [2] = assay: Myocardial contractility was determined after intravenous administration in phenobarbital-anesthetized dogs; format: functional; conditions: Canis lupus familiaris, Myocardium
Summary of the method: (§1)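 Dogs under anesthesia; Walton-Brodie strain-gauge arch sutured to right ventricle, tension set at 50 g. Increasing iv doses via femoral vein at 5-min intervals, peak responses recorded; vehicle injections tested. Inotropic ED50 by linear regression, mean ± SEM. Preload/afterload independence confirmed with dextran bolus and aortic compression.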

Canis familiaris [3] = assay: Percent increase in heart rate (HR) in anesthetized dogs was determined; format: functional, Canis lupus familiaris
Canis familiaris [4] = assay: Myocardial contractility was determined after intravenous administration in phenobarbital-anesthetized dogs (n=4).; format: functional; conditions: Canis lupus familiaris, Myocardium; summary of the method: as §1
Canis familiaris [5] = assay: Myocardial contractility was determined after intravenous administration in phenobarbital anesthetized dogs (n=4).; format: functional; conditions: Canis lupus familiaris, Myocardium; summary of the method: as §1

| Structure (SMILES) | Decrease (Canis familiaris [1]) | ED50 (Canis familiaris [2]) | Increase (Canis familiaris [3]) | ED50 (Canis familiaris [4]) | ED50 (Canis familiaris [5]) |
| --- | --- | --- | --- | --- | --- |
| CC1(C)C(=O)Nc2ccc(-c3ccc(O)nn3)cc21 | 18% | 7.4 µg/kg | 24% | – | – |
| CC1(C)C(=O)Nc2ccc(C3=NNC(=O)CC3)cc21 [INDOLIDAN] | 15% | – | 12% | 6.8 µg/kg | – |
| CC1CC(=O)NN=C1c1ccc2c(c1)C(C)(C)C(=O)N2 (configuration not stated) | 31% | – | 20% | 3.6 µg/kg | – |
| Cc1cc(O)nnc1-c1ccc2c(c1)C(C)(C)C(=O)N2 | 20% | – | 15% | – | 32.6 µg/kg |
